Screening data from PubChem.
Scp-1 inhibitor = blocks human Scp-1 phosphatase activity | actives 0.88% (n = 340,000) | Recombinant Scp1, phosphopeptide, malachite green phosphate absorbance | inhibition, % at 20 µM;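 active means inhibition above about 50% at 20 µM, limit read from the data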
Target sequence (Q9GZU7 76-261 limits assumed): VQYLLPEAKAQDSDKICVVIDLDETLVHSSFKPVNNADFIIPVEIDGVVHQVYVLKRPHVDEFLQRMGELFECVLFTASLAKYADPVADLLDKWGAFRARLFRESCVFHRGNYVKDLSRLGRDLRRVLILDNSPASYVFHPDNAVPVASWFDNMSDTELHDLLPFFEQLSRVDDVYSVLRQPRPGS
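System: truncated SCP-1 phosphatase (76-261aa); medium: Tris acetate buffer pH 5.5 with MgCl2 and Tween-20; incubation: 45 min room-temperature reaction, 5 min colour, 30 min stabiliser; compound: single 20 µM dose, 1% DMSO; reagent: Phosphorylated 17-residue peptide substrate; read-out: % inhibition at 20 µM; technique: colorimetric free-phosphate detection, absorbance 630 nm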
LMPTP inh = LMPTP (human) inhibition; recombinant LMPTP-A, OMFP fluorogenic substrate, fluorescence intensity; actives 0.22% (n = 360,000); inhibition, % at 20 µM;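 active means compounds that cut the enzyme signal by at least half of the control window in the single-dose screen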
Target sequence (P24666 whole entry, looked up): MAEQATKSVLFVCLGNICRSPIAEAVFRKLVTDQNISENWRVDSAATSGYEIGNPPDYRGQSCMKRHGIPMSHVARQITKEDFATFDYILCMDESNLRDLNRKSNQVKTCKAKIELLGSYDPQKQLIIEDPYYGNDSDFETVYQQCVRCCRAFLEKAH
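Test system: LMPTP-A phosphatase enzyme. Amount: LMPTP-A at 0.625 nM final in the reaction. Reagent: OMFP substrate, 400 µM final. Times: 50 min at room temperature. Signal: endpoint fluorescence intensity from OMFP dephosphorylation. Read-out basis: % inhibition. Benchmarks: no-enzyme and uninhibited controls.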
DNMT1 inh = DNMT1 (human) enzyme inhibition. P26358. DNMT1 molecular beacon, Hinp1I cleavage, fluorescence. inhibition (reported as % activation of signal), % at 10 µM. actives 0.83% (n = 360,000); in the data active means inhibition above about 50%
SUMO1 PPI mod = SUMO1-SIM interaction modulation. inhibition, % at 20 µM. actives 0.33% (n = 360,000). SUMO1 binding to a labelled peptide, TR-FRET, 1 h; in the data active means inhibition above about 37%
STEP block = STEP (human) phosphatase inhibition. actives 0.25% (n = 360,000). inhibition, % at 20 µM. P54829. recombinant STEP, OMFP fluorogenic substrate, fluorescence;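 active means inhibition at 20 µM, scaled per plate between control wells, above about 37%, limit read from the data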
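Material: STEP (striatal-enriched tyrosine phosphatase) enzyme, cell-free; Compound dosing: 20 µM single dose in 1% DMSO; Technique: fluorescence read at 480 nm ex / 540 nm em; Times: reaction 20 min, ambient temperature; Medium: 50 mM Bis-Tris pH 6.0 with 2.5 mM DTT and 0.005% Tween 20; Also added: OMFP at 25 µM.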
A number is an active result. Most compounds without a hit are left out; they make up all but 1.7% or so of the library.

`O=C(ONc1ccc(N=NC(=O)c2ccccc2O)cc1)c1ccccc1` gave Scp-1 inhibitor 90.7, LMPTP inh inactive, DNMT1 inh inactive, SUMO1 PPI mod inactive and STEP block inactive.
Screening Cc1ccc(C(=O)N2CCN(c3ccc(NC(=O)Cc4ccccc4)cc3)CC2)cc1 returned Scp-1 inhibitor inactive, LMPTP inh inactive, DNMT1 inh inactive, SUMO1 PPI mod inactive and STEP block inactive.
For CCN(CC)S(=O)(=O)c1ccc(C(=O)N2CCCCC2)cc1 the results were Scp-1 inhibitor inactive, LMPTP inh inactive, DNMT1 inh inactive, SUMO1 PPI mod inactive and STEP block inactive.
Screening Cc1sc2ncnc(N3CCC(C(=O)N(CC(C)C)c4nc5ccccc5s4)CC3)c2c1C returned Scp-1 inhibitor inactive, LMPTP inh inactive, DNMT1 inh inactive, SUMO1 PPI mod inactive and STEP block inactive.
`O=C(C1CCN(S(=O)(=O)c2cccs2)CC1)N1CCCCC1` gave Scp-1 inhibitor inactive, LMPTP inh inactive, DNMT1 inh inactive, SUMO1 PPI mod inactive and STEP block inactive.
For Cc1ccc(/C=N/Nc2nnc(Cl)c3ccccc23)cc1 the results were Scp-1 inhibitor inactive, LMPTP inh inactive, DNMT1 inh inactive, SUMO1 PPI mod inactive and STEP block inactive.
Screening CN1C=CC(=CC=C2C=CC(=O)C=C2)C=C1 returned Scp-1 inhibitor inactive, LMPTP inh inactive, DNMT1 inh inactive, SUMO1 PPI mod inactive and STEP block inactive.
`O=C(CN1C(=O)NC2(CCCC2)C1=O)Nc1cc(Cl)ccc1Oc1ccccc1` gave Scp-1 inhibitor inactive, LMPTP inh inactive, DNMT1 inh inactive, SUMO1 PPI mod 40 and STEP block inactive.
For Nc1cccc2c1C(=O)N(CCOc1ccccc1F)C2=O the results were Scp-1 inhibitor 56, LMPTP inh inactive, DNMT1 inh inactive, SUMO1 PPI mod inactive and STEP block inactive.
Screening COc1cc(OCc2ccc(C)cc2)ccc1CNC[C@H]1O[C@@H](n2cnc(C(N)=O)n2)[C@H](O)[C@@H]1O returned Scp-1 inhibitor inactive, LMPTP inh inactive, DNMT1 inh inactive, SUMO1 PPI mod inactive and STEP block inactive.
COc1cccc(-c2csc3nnc(SCC(=O)c4ccc(NC(C)=O)cc4)n23)c1 was read as Scp-1 inhibitor inactive, LMPTP inh inactive, DNMT1 inh inactive, SUMO1 PPI mod 43 and STEP block inactive.
`COC(=O)c1ccc(Nc2cc(C)nc(-c3ccccc3O)n2)cc1` gave Scp-1 inhibitor inactive, LMPTP inh inactive, DNMT1 inh inactive, SUMO1 PPI mod 59 and STEP block inactive.
For COc1ccc(-c2cc(C(=O)Nc3cc(Br)ccc3O)no2)cc1 the results were Scp-1 inhibitor inactive, LMPTP inh 68.9, DNMT1 inh 56.9, SUMO1 PPI mod inactive and STEP block inactive.
Screening O=C(NNC(=O)c1cc2cc(Br)ccc2oc1=O)c1ccc(O)cc1O returned Scp-1 inhibitor 60.1, LMPTP inh 53.6, DNMT1 inh inactive, SUMO1 PPI mod inactive and STEP block 48.9.
Screening CCOC(=O)COc1nc(C)c(Br)c(OC)n1 returned Scp-1 inhibitor inactive, LMPTP inh inactive, DNMT1 inh inactive, SUMO1 PPI mod 61.1 and STEP block inactive.
`CCN1/C(=C/c2ccc3cc(C)ccc3[n+]2C)Sc2ccc3sccc3c21` gave Scp-1 inhibitor inactive, LMPTP inh 77, DNMT1 inh inactive, SUMO1 PPI mod inactive and STEP block inactive.
`COC(=O)c1ccc(C(=O)Nc2ccc(N)cc2N)cc1` gave Scp-1 inhibitor inactive, LMPTP inh inactive, DNMT1 inh inactive, SUMO1 PPI mod 47 and STEP block inactive.
For Cc1ccccc1NC(=O)CSc1nnc2ccc(-c3ccccn3)nn12 the results were Scp-1 inhibitor inactive, LMPTP inh inactive, DNMT1 inh inactive, SUMO1 PPI mod inactive and STEP block inactive.
CC(=O)OCC1=C(C(=O)O)N2C(=O)C(NC(=O)COc3ccc(F)cc3)C2SC1 (stereo not drawn) was read as Scp-1 inhibitor 54, LMPTP inh inactive, DNMT1 inh inactive, SUMO1 PPI mod inactive and STEP block inactive.
`CC(=O)Oc1ccc2c(c1)Oc1cc(OC(C)=O)ccc1C21OC(=O)c2ccccc21` gave Scp-1 inhibitor inactive, LMPTP inh inactive, DNMT1 inh active, SUMO1 PPI mod inactive and STEP block inactive.
